ChEMBL document CHEMBL3120086, “Bioactive compounds from Vitex leptobotrys” (J Nat Prod, 2014)

Columns and labels:
[1] = tested on: Human gammaherpesvirus 4; assay: Antiviral activity against EBV infected in human Akata cells by DNA hybridization assay; type: functional, organism-based; conditions: human gammaherpesvirus 4, Akata
Outline: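 Under an NIAID agreement, testing was done at Southern Research Institute as part of a 21-virus panel. EBV activity was assessed in Akata cells by DNA hybridization, and EC50 values were derived.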

[2] = Selectivity index, ratio of cytotoxicity towards human Akata cells to EC50 for EBV infected in human Akata cells; type: toxicity, cell-based; conditions: read-out: Selectivity Index
[3] = tested on: Human immunodeficiency virus 1; assay: Antiviral activity against HIV-1 3B/H9 infected in human HOG.R5 cells transfected with HIV1 LTR-GFP assessed as inhibition of viral replication at 15.9 uM by fluorescence analysis; type: functional; conditions: Human immunodeficiency virus 1, 3B
[4] = tested on: Human immunodeficiency virus 1; assay: Antiviral activity against HIV-1 3B/H9 infected in human HOG.R5 cells transfected with HIV1 LTR-GFP assessed as inhibition of viral replication by fluorescence analysis; type: functional, organism-based; conditions: Human immunodeficiency virus 1, 3B
[5] = Cytotoxicity against human HOG.R5 cells infected with HIV-1 3B; type: cell-based
Outline: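 Cytotoxicity was run in parallel with the anti-HIV assay, in the same GFP-reporter HOG·R5 line (HOS cells expressing CD4/CCR5). Cell-growth inhibition of the host cells was measured.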

[6] = tested on: Human immunodeficiency virus 1; assay: Antiviral activity against HIV-1 3B/H9 infected in human HOG.R5 cells transfected with HIV1 LTR-GFP assessed as inhibition of viral replication at 10 ug/ml by fluorescence analysis; type: functional; conditions: Human immunodeficiency virus 1, 3B

Compound	EC50 [1] [µM]	selectivity ratio [2]	inhibition at 15.9 µM [3] [%]	IC50 [4] [µM]	CC50 [5] [µM]	inhibition at 10 µg/mL [6] [%]
O[C@]12CO[C@@H](c3ccc4c(c3)OCO4)[C@@]1(O)CO[C@@H]2c1ccc2c(c1)OCO2	67	1.2	–	–	–	–
COc1cc(OC)c(C(=O)/C=C/c2ccc(O)cc2)c(OC)c1	15	3.5	77	< 15.2	24.4	–
C=Cc1c(C)c2cc3nc(c4c5[nH]c(cc6nc(cc1[nH]2)C(C)=C6CC)c(C)c5C(=O)[C@@H]4C(=O)OC)[C@@H](CCC(=O)O)[C@@H]3C [PHEOPHORBIDE A]	–	–	–	–	–	80
